# hERG rescue – compounds protecting human hERG from proarrhythmic drug block. activation (rescue from dofetilide block), less the hit threshold, % at 10 µM. 310,000 tested, 0.51% active. CHO-hERG, FluxOR thallium flux, dofetilide IC70 present. Q12809;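 active means activation above the mean of controls blocked by dofetilide plus 5 SD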;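 further: thallium influx through hERG after potassium depolarization seen as dye fluorescence rise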
# Kir21 block – blocks the mouse Kir2.1 inward-rectifier potassium channel. P35561. HEK293-Kir2.1, FluxOR thallium flux fluorescence; hits give low values. B-score at 10 µM. 310,000 tested, 0.85% active. AID 1672;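 active means fluorescence ratio B-score at or below minus 3 SD of library scores, with starting-brightness B-score within 2 SD, cut at about -4.2 in these data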;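 further: channel flux triggered by added potassium and thallium sulfate stimulus; B-score of peak minus minimum fluorescence over baseline after thallium stimulus; more negative B-score means stronger Kir2.1 block with less thallium influx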
# KCNK3 block – human KCNK3 channel inhibition, primary screen | B-score at 10 µM | CHO-KCNK3 thallium flux, FluxOR fluorescence; hits give low values | O14649 | 340,000 tested, 0.84% active;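 active means B-score under library mean minus 4 SD, starting fluorescence ratio at most library mean plus 5 SD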;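 further: more negative B-score means stronger inhibition of thallium flux through KCNK3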
# KCNQ1 act – potentiates or activates the human KCNQ1 potassium channel | CHO-K1 KCNQ1, thallium flux FluxOR fluorescence; hits give high values | B-score at 10 µM | 310,000 tested, 0.35% active | AID 2648;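 active means fluorescence ratio B-score, a plate-corrected score, at least three library SD, with initial intensity B-score within 5 SD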
# Target sequence (P51787 whole entry, looked up): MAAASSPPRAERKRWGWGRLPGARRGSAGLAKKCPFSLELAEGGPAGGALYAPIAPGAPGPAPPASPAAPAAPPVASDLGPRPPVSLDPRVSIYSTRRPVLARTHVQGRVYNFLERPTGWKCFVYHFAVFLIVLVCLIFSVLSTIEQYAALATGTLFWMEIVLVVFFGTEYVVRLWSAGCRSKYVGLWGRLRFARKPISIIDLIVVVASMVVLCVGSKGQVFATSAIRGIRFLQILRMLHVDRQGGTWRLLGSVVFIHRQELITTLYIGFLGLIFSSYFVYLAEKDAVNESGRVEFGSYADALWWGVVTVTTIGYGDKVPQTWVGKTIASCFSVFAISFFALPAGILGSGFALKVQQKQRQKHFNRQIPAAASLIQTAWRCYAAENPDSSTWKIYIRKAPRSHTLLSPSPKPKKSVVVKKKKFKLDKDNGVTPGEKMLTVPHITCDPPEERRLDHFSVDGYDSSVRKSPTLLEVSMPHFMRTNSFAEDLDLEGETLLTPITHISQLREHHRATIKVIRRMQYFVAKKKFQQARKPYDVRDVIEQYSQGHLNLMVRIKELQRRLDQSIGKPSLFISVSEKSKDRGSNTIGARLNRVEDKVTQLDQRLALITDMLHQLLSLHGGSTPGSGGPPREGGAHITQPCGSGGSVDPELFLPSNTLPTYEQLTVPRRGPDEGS
#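 System: Stable KCNQ1 CHO-K1 line | Incubation: 90 min dye loading and 20 min compound exposure, both at room temperature | Measure: Ratio B score | Medium: Assay buffer for compound exposure, DMSO matched across wells | Compound dosing: Single-concentration screen | Probe or stimulus: K+/Tl+ depolarizing stimulus | Measured by: Kinetic FluxOR fluorescence, 10 s baseline plus 110 s post-stimulus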
# KCNQ1 block – blocks the human KCNQ1 potassium channel. B-score at 10 µM. CHO-K1 KCNQ1, FluxOR thallium flux fluorescence; hits give high values. 310,000 tested, 1.3% active. P51787;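 active means compounds whose thallium flux B-score, printed positive for inhibition, exceeds three library SD while starting fluorescence stays within three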;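 further: channel opened by potassium depolarization with thallium stimulus after 20 min compound exposure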
# KCNK9 inh – human KCNK9 channel inhibition | Q9NPC2 | HEK293 KCNK9, FluxOR thallium flux fluorescence; hits give low values | B-score at 10 µM | 310,000 tested, 1.2% active | AID 488922;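 active means ratio B-score over 3 SD below the library mean, with starting fluorescence within 5 SD of its mean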;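 further: negative B-score means less thallium flux so channel inhibition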
# Starred values were filed as active, the others as inactive; i = inactive; x = no result given. Hits are enriched below; roughly 3.7% of the tested compounds scored in any of these assays.
SMILES,hERG rescue,Kir21 block,KCNK3 block,KCNQ1 act,KCNQ1 block,KCNK9 inh
O=C1C=CC(=O)N1CCNc1ncc(C(F)(F)F)cc1Cl,-20,-5.7*,i,18*,i,i
COc1cccc(C(=O)OC(C)CN2CCCC2)c1 (centres undefined),-2,0.64,i,i,i,i
CCOC(=O)C1=C(C)Nc2sc(C(=O)c3ccc(OC)cc3)c(N)c2C1c1ccc(C(=O)OC)cc1 (centres undefined),-10,-0.64,i,i,i,-6.7*
COc1ccc(C(CCNCc2ccc(F)cc2)c2ccc(F)cc2)cc1 (centres undefined),-15,-5*,i,i,i,i
Cc1ccc(C(CCN(Cc2ccccc2)C(=O)c2ccco2)c2ccco2)cc1 (centres undefined),-33,0.33,i,i,i,i
CCCCCc1cc(OC)cc2c1C(=O)OC(C)(C)O2,x,x,-11*,x,x,x
O=C(NC(=S)N1CCN(c2ccc(F)cc2)CC1)c1cccs1,15*,0.55,i,13*,i,i
O=C1Cc2ccccc2Sc2c(OCCN3CCCCC3)cccc21,-17,-7.7*,i,i,i,i
CCCCOc1ccc(NC2=NC3(CCCC3)N=C(N)N2)cc1,-16,-1.7,i,i,i,i
CC(=O)c1ccc(NC(=S)N2CCCC(C(F)(F)F)C2)cc1 (centres undefined),-10,-0.79,i,i,i,i
COc1ccc(CCNC(=O)CCSc2nc(-c3ccco3)cc(C(F)(F)F)n2)cc1OC,-4,-4.4*,i,i,i,i
O=C(NCCc1ccccn1)c1n[nH]c(=O)c2ccccc12,-5,-0.38,i,i,i,i
CC(C)(C)S(=O)(=O)N1C[C@H]2CC/C=C\C/C(c3ccccc3)=C\2[C@@H]1CCO,x,x,i,x,x,x
COc1ccc(CCNC(=O)Cn2cccc2C(=O)c2ccccc2)cc1OC,-5,1.1,i,i,i,i
CCOC(=O)c1ccccc1NC(=O)CSc1nc2ccccc2c(=O)n1CCCN1CCOCC1,x,x,-11*,x,x,x
COc1ccc(NC(=O)COc2ccc(N(C)S(=O)(=O)c3ccc(Cl)cc3)cc2)cc1OC,-23,2.2,i,i,10*,i
N#CC1=C(N)N(c2ccccc2)C(c2ccco2)C1(C#N)C#N (centres undefined),-4,-0.01,i,i,i,i
COc1ccccc1OC(=O)c1ccc(SC)cc1OC,-7,0.76,i,i,i,i
COc1cccc(NC(=O)CN(C)C(=O)c2ccc(Cl)c(S(=O)(=O)N3CCCCCC3)c2)c1,x,x,i,x,x,x
COC(=O)c1ccc(COc2ccccc2OC)o1,-5,0.11,i,i,i,i
COc1ccc(C(=O)CC(=O)C(=O)Nc2ccccc2C(F)(F)F)cc1,7.8*,0.4,i,12*,i,i
Cc1nnc(NC(=O)c2sc3nc(-c4cccs4)cc(C(F)(F)F)c3c2N)s1,-19,0.02,i,i,6*,i
COc1ccc2c(c1)Cc1sc(NC(=O)c3ccco3)nc1-2,-2,-0.25,i,i,i,i
C=CCNC(=S)Nc1ccc(Cl)cc1,-9,2.7,i,i,i,i
O=C(CSc1nc2ccc(Nc3nc(N4CCOCC4)nc(N4CCOCC4)n3)cc2s1)Nc1ccccc1Cl,-10,-0.07,i,i,i,i
SMILES,hERG rescue,Kir21 block,KCNK3 block,KCNQ1 act,KCNQ1 block,KCNK9 inh
CN(Cc1ccccc1)C1CCN(Cc2ccccc2[N+](=O)[O-])CC1,9.8*,-2.3,i,i,i,i
CS/C(=N\S(=O)(=O)c1ccc(Cl)cc1)c1ccccc1,-3,-5.3*,i,i,i,i
Cc1ccc(CCNC(=O)C2CCN(S(=O)(=O)c3ccc4nc5c(c(C(=O)O)c4c3)CCCC5)CC2)cc1,-8,0.34,i,i,i,i
CC(C)CS(=O)(=O)C1=NSC2=NC(=O)/C(=C\c3ccc(OC(=O)c4ccco4)cc3)C(=N)N21,-8,-4.4*,i,i,i,i
CCOc1ccc(C(O)(c2ccccc2OC)C(CN2CCCC2)c2ccccc2)cc1 (centres undefined),-12,-1.6,i,i,11*,i
Cc1nnc(NC(=O)C2CCCN(S(=O)(=O)c3ccccc3C(F)(F)F)C2)s1 (centres undefined),15*,2,i,i,i,i
Cc1c(C(=O)NC2CCN(Cc3ccccc3)C2)oc2ccc(Br)cc12 (centres undefined),-18,-10*,i,i,i,i
COc1ccc(OC)c(CN2CCN(CCc3ccccc3)C(CCO)C2)c1 (centres undefined),-7,-0.02,i,i,i,i
Cc1ccc(NC(=O)c2cc(S(=O)(=O)N3CCCCC3)c[nH]2)cc1C,-4,-1.1,i,i,i,i
CCCCCc1cc(=O)oc2c(C(CCN3CCCCC3)c3ccc(OC)cc3)c(OC)cc(OC)c12 (centres undefined),-26,-1.5,i,i,7*,i
O=C(Nc1nc(-c2ccccc2)ns1)c1ccncc1,-3,-0.19,i,i,i,i
CSc1cccc(NC(=S)NCCCN2CCN(c3ccc(F)cc3)CC2)c1,-12,-5.8*,i,i,i,i
CCN(CC(=O)Nc1ccc(OC)cc1)C(=O)c1ccc2c(c1)NC(=O)C(C)S2 (centres undefined),-7,-0.34,i,i,i,i
C/C(=N\NC(=O)c1cccc(F)c1)c1ccc(Br)s1,-6,-0.01,i,11*,i,i
COc1ccccc1/C=N/Nc1cc(C)nc2ccc(C)cc12,-10,-0.62,i,i,i,i
COC(=O)c1c(NC(=S)Nc2ccc(F)cc2[N+](=O)[O-])sc2c1CCCCC2,6.4*,-0.23,i,10*,i,i
O=C(NCc1ccco1)c1cccc(NS(=O)(=O)c2cccc(F)c2)c1,-6,-0.39,i,i,i,i
Cc1ccc(/C=C/C(=O)Nc2ccc([N+](=O)[O-])cc2)o1,-12,0.97,i,i,i,i
CCOc1ccc2c3c(c(=O)oc2c1OCC)CCCC3,-4,3.1,i,i,i,-7.3*
Cc1ccc(C(=O)N2CCN(c3ccccn3)CC2)cc1,1,-0.71,i,i,i,i
O=C1c2cccc3c([N+](=O)[O-])ccc(c23)C(=O)N1c1ccccn1,-14,-2.5,i,i,i,-6.6*
CC1CCc2c(sc3nc(C4CC4)nc(N4CCN(C(=O)c5ccco5)CC4)c23)C1 (centres undefined),3,1.9,i,i,6*,i
N#C/C(=C(/O)CCl)c1nc2c(s1)CCc1ccccc1-2,-16,0,i,i,6*,i

# Source: PubChem (Johns Hopkins Ion Channel Center)
